How the values were obtained:
[1] = tested on: Liver; experiment: Cmax in Sprague-Dawley rat liver assessed as 2'-C-methyl guanosine triphosphate level at 10 mg/kg, po up to 24 hrs by LC-MS/Ms analysis; type: ADME, organism-based; parameters: dose 10 mg/kg, route oral; details: in vivo
Procedure, shortened: (§1)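 Male Sprague-Dawley rats dosed orally by gavage at 10 mg/kg in 95% Capmul MCM/5% Tween 80. Livers collected terminally at eight time points up to 24 h and snap-frozen in liquid nitrogen. Liver 2′-C-methylguanosine triphosphate quantified by LC-MS/MS, linear over 100−4000 ng per gram of tissue (r² ≥ 0.99, ≥85% accuracy, ≤2% CV).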

[2] = tested on: Liver; experiment: AUC (0 to t) in Sprague-Dawley rat liver assessed as 2'-C-methyl guanosine triphosphate level at 10 mg/kg, po up to 24 hrs by LC-MS/Ms analysis; type: ADME, organism-based; parameters: dose 10 mg/kg, route oral; details: in vivo; procedure, shortened: as §1
[3] = tested on: Liver; experiment: Tmax in Sprague-Dawley rat liver assessed as 2'-C-methyl guanosine triphosphate level at 10 mg/kg, po up to 24 hrs by LC-MS/Ms analysis; type: ADME, organism-based; parameters: dose 10 mg/kg, route oral; details: in vivo; procedure, shortened: as §1
[4] = tested on: Liver; experiment: Clast in Sprague-Dawley rat liver assessed as 2'-C-methyl guanosine triphosphate level at 10 mg/kg, po up to 24 hrs by LC-MS/Ms analysis; type: ADME, organism-based; parameters: dose 10 mg/kg, route oral; details: in vivo; procedure, shortened: as §1
[5] = Cytotoxicity against human HuH7 cells after 3 days; type: cell-based, Huh-7
Procedure, shortened: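 Huh7 replicon cells seeded at 2 × 10⁴ per well one day before dosing. Four-fold serial dilutions in growth medium, no-drug controls on each plate. Incubated 3 days at 37 °C, 5% CO₂. Viability read by CellTiter-Glo luminescence after 20 min with reagent.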

[6] = tested on: Hepatitis C virus; experiment: Antiviral activity against Hepatitis C virus subtype 1b Con1 infected in human Huh7 cells assessed as inhibition of HCV replicon-encoded Renilla luciferase reporter activity after 72 hrs by HCV replicon assay; type: functional, organism-based, Hepacivirus hominis; details: Con1, Huh-7, 72 h
Procedure, shortened: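 Huh7 cells stably carrying a bicistronic subgenomic genotype 1b (Con1) replicon with Renilla luciferase reporter, seeded at 2 × 10⁴ cells/well the day before. Four-fold serial dilutions in growth medium, no-drug controls on each plate; 3 days at 37 °C, 5% CO₂. Luciferase reagent 20 min, then luminescence (RLU) read; EC₅₀ derived.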

COc1nc(N)nc2c1ncn2[C@@H]1O[C@H](COP(=O)(N[C@@H](C)C(=O)OCC(C)(C)C)Oc2cccc3ccccc23)[C@@H](O)[C@@]1(C)O (some centres undefined) [BMS-986094]
Cmax [1]: 1446.7 ng/g
AUCt [2]: 24557 ng·h/g
Tmax [3]: 8 h
Clast [4]: 983.3 ng/g

COc1nc(N)nc2c1ncn2[C@@H]1O[C@H](COP(=O)(N[C@@H](C)C(=O)OC2Cc3ccccc3C2)N[C@@H](C)C(=O)OC2Cc3ccccc3C2)[C@@H](O)[C@@]1(C)O (mixture of isomers)
CC50 at 72 h [5]: 70000 nM
Cmax [1]: 632 ng/g
AUCt [2]: 10642 ng·h/g
EC50 [6]: 580 nM
EC90 [6]: 1300 nM
Tmax [3]: 24 h
Clast [4]: 632 ng/g

COc1nc(N)nc2c1ncn2[C@@H]1O[C@H](COP(=O)(N[C@@H](C)C(=O)OC2CCCC2)N[C@@H](C)C(=O)OC2CCCC2)[C@@H](O)[C@@]1(C)O (mixture of isomers)
CC50 at 72 h [5]: > 100000 nM
Cmax [1]: 1523.3 ng/g
AUCt [2]: 24546 ng·h/g
EC50 [6]: 60 nM
EC90 [6]: 220 nM
Tmax [3]: 8 h
Clast [4]: 610 ng/g

COc1nc(N)nc2c1ncn2[C@@H]1O[C@H](COP(=O)(N[C@H](C)C(=O)OCC(C)(C)C)N[C@H](C)C(=O)OCC(C)(C)C)[C@@H](O)[C@@]1(C)O (mixture of isomers)
CC50 at 72 h [5]: > 100000 nM
Cmax [1]: 598.3 ng/g
AUCt [2]: 11608 ng·h/g
EC50 [6]: 110 nM
EC90 [6]: 500 nM
Tmax [3]: 8 h
Clast [4]: 441.7 ng/g

CCCCOC(=O)[C@H](C)NP(=O)(N[C@@H](C)C(=O)OCCCC)OC[C@H]1O[C@@H](n2cnc3c(OC)nc(N)nc32)[C@](C)(O)[C@@H]1O (mixture of isomers)
CC50 at 72 h [5]: > 100000 nM
Cmax [1]: 1553.3 ng/g
AUCt [2]: 27671 ng·h/g
EC50 [6]: 70 nM
EC90 [6]: 230 nM
Tmax [3]: 8 h
Clast [4]: 719.7 ng/g

CCOc1nc(N)nc2c1ncn2[C@@H]1O[C@H](COP(=O)(N[C@@H](C)C(=O)OC2CCCCC2)N[C@@H](C)C(=O)OC2CCCCC2)[C@@H](O)[C@@]1(C)O (mixture of isomers)
CC50 at 72 h [5]: 69000 nM
EC50 [6]: 50 nM
EC90 [6]: 150 nM

COc1nc(N)nc2c1ncn2[C@@H]1O[C@H](COP(=O)(NCC(=O)OCC(C)(C)C)NCC(=O)OCC(C)(C)C)[C@@H](O)[C@@]1(C)O (mixture of isomers)
CC50 at 72 h [5]: > 100000 nM
EC50 [6]: 130 nM
EC90 [6]: 600 nM

COc1nc(N)nc2c1ncn2[C@@H]1O[C@H](COP(=O)(N[C@@H](C)C(=O)OC2CCCCC2)N[C@@H](C)C(=O)OC2CCCC2)[C@@H](O)[C@@]1(C)O (mixture of isomers)
CC50 at 72 h [5]: > 100000 nM
EC50 [6]: 40 nM
EC90 [6]: 160 nM

COc1nc(N)nc2c1ncn2[C@@H]1O[C@H](COP(=O)(N[C@@H](Cc2ccccc2)C(=O)OC2CCCCC2)N[C@@H](Cc2ccccc2)C(=O)OC2CCCCC2)[C@@H](O)[C@@]1(C)O (mixture of isomers)
CC50 at 72 h [5]: 25000 nM
EC50 [6]: 500 nM
EC90 [6]: 2000 nM

CCCOC(=O)[C@H](C)NP(=O)(N[C@@H](C)C(=O)OCCC)OC[C@H]1O[C@@H](n2cnc3c(OC)nc(N)nc32)[C@](C)(O)[C@@H]1O (mixture of isomers)
CC50 at 72 h [5]: > 100000 nM
EC50 [6]: 280 nM
EC90 [6]: 1200 nM

COc1nc(N)nc2c1ncn2[C@@H]1O[C@H](COP(=O)(N[C@@H](C)C(=O)OCC(C)(C)C)N[C@@H](C)C(=O)OC(C)(C)C)[C@@H](O)[C@@]1(C)O (mixture of isomers)
CC50 at 72 h [5]: > 100000 nM
EC50 [6]: 150 nM
EC90 [6]: 570 nM

COc1nc(N)nc2c1ncn2[C@@H]1O[C@H](COP(=O)(N[C@@H](C)C(=O)OCC2CC2)N[C@@H](C)C(=O)OCC2CC2)[C@@H](O)[C@@]1(C)O (mixture of isomers)
CC50 at 72 h [5]: > 100000 nM
EC50 [6]: 210 nM
EC90 [6]: 660 nM

COC(=O)[C@@H]1CCCN1P(=O)(N[C@@H](C)C(=O)OCC(C)(C)C)OC[C@H]1O[C@@H](n2cnc3c(OC)nc(N)nc32)[C@](C)(O)[C@@H]1O (mixture of isomers)
CC50 at 72 h [5]: > 100000 nM
EC50 [6]: 490 nM
EC90 [6]: 2200 nM

COc1nc(N)nc2c1ncn2[C@@H]1O[C@H](COP(=O)(N[C@@H](C)C(=O)OCC(C)(C)C)N[C@@H](C)C(=O)OC2CCCCC2)[C@@H](O)[C@@]1(C)O (mixture of isomers)
CC50 at 72 h [5]: > 100000 nM
EC50 [6]: 40 nM
EC90 [6]: 150 nM

COc1nc(N)nc2c1ncn2[C@@H]1O[C@H](COP(=O)(N2CCOCC2)N2CCOCC2)[C@@H](O)[C@@]1(C)O (mixture of isomers)
CC50 at 72 h [5]: > 100000 nM
EC50 [6]: > 100000 nM
EC90 [6]: > 100000 nM

COc1nc(N)nc2c1ncn2[C@@H]1O[C@H](COP(=O)(N[C@@H](C)C(=O)OCCC(C)(C)C)N[C@@H](C)C(=O)OCCC(C)(C)C)[C@@H](O)[C@@]1(C)O (mixture of isomers)
CC50 at 72 h [5]: 71000 nM
EC50 [6]: 20 nM
EC90 [6]: 90 nM

COc1nc(N)nc2c1ncn2[C@@H]1O[C@H](COP(=O)(N[C@@H](C)C(=O)OCc2ccccc2)N[C@@H](C)C(=O)OCC(C)(C)C)[C@@H](O)[C@@]1(C)O (mixture of isomers)
CC50 at 72 h [5]: > 100000 nM
EC50 [6]: 150 nM
EC90 [6]: 400 nM

COC(=O)[C@@H](NP(=O)(N[C@@H](C)C(=O)OCC(C)(C)C)OC[C@H]1O[C@@H](n2cnc3c(OC)nc(N)nc32)[C@](C)(O)[C@@H]1O)C(C)C (mixture of isomers)
CC50 at 72 h [5]: > 100000 nM
EC50 [6]: 170 nM
EC90 [6]: 690 nM

CCCCNP(=O)(N[C@@H](C)C(=O)OCC(C)(C)C)OC[C@H]1O[C@@H](n2cnc3c(OC)nc(N)nc32)[C@](C)(O)[C@@H]1O (mixture of isomers)
CC50 at 72 h [5]: > 100000 nM
EC50 [6]: 410 nM
EC90 [6]: 1500 nM

COc1nc(N)nc2c1ncn2[C@@H]1O[C@H](COP(=O)(N[C@@H](C)C(=O)OCc2ccc(F)cc2F)N[C@@H](C)C(=O)OCc2ccc(F)cc2F)[C@@H](O)[C@@]1(C)O (mixture of isomers)
CC50 at 72 h [5]: 54000 nM
EC50 [6]: 260 nM
EC90 [6]: 1070 nM

CCCCCOC(=O)[C@H](C)NP(=O)(N[C@@H](C)C(=O)OCCCCC)OC[C@H]1O[C@@H](n2cnc3c(OC)nc(N)nc32)[C@](C)(O)[C@@H]1O (mixture of isomers)
CC50 at 72 h [5]: 65000 nM
Cmax [1]: 1042.3 ng/g
AUCt [2]: 18600 ng·h/g
EC50 [6]: 30 nM
EC90 [6]: 110 nM
Tmax [3]: 8 h
Clast [4]: 506 ng/g

CCC(C)OC(=O)[C@H](C)NP(=O)(N[C@@H](C)C(=O)OC(C)CC)OC[C@H]1O[C@@H](n2cnc3c(OC)nc(N)nc32)[C@](C)(O)[C@@H]1O (mixture of isomers)
CC50 at 72 h [5]: > 100000 nM
Cmax [1]: 907.7 ng/g
AUCt [2]: 16252 ng·h/g
EC50 [6]: 150 nM
EC90 [6]: 530 nM
Tmax [3]: 8 h
Clast [4]: 538.7 ng/g

COc1nc(N)nc2c1ncn2[C@@H]1O[C@H](COP(=O)(N[C@@H](CCSC)C(=O)OCC(C)(C)C)N[C@@H](CCSC)C(=O)OCC(C)(C)C)[C@@H](O)[C@@]1(C)O (mixture of isomers)
CC50 at 72 h [5]: > 100000 nM
EC50 [6]: 2220 nM
EC90 [6]: 5000 nM

COc1nc(N)nc2c1ncn2[C@@H]1O[C@H](COP(=O)(N2CCC[C@H]2C(=O)OCC(C)(C)C)N2CCC[C@H]2C(=O)OCC(C)(C)C)[C@@H](O)[C@@]1(C)O (mixture of isomers)
CC50 at 72 h [5]: 56000 nM
EC50 [6]: 810 nM
EC90 [6]: 2000 nM

COc1nc(N)nc2c1ncn2[C@@H]1O[C@H](COP(=O)(N[C@H](C(=O)OCc2ccccc2)C(C)C)N[C@H](C(=O)OCc2ccccc2)C(C)C)[C@@H](O)[C@@]1(C)O (mixture of isomers)
CC50 at 72 h [5]: 49000 nM
Cmax [1]: 359.5 ng/g
AUCt [2]: 4478 ng·h/g
EC50 [6]: 120 nM
EC90 [6]: 660 nM
Tmax [3]: 4 h
Clast [4]: 73.6 ng/g

— ChEMBL document CHEMBL2150978, “Phosphorodiamidates as a promising new phosphate prodrug motif for antiviral drug discovery: application to anti-HCV agents” (J Med Chem, 2011)
